Measurements from ChEMBL document CHEMBL1142975 (J Med Chem, 2007).
Activity calls are given as the source filed them. The calls are words filed in the database; no cut-off is given here.

Assays:
[1] = system: Vaccinia virus; experiment: Antiviral activity against vaccinia virus IHD-J in BSC40 cells by CPE assay; format: functional, organism-based; settings: Orthopoxvirus vaccinia, BSC-40
[2] = system: Variola virus; experiment: Antiviral activity against variola virus BUT virus by CPE assay; format: functional, organism-based
[3] = system: Camelpox virus; experiment: Antiviral activity against camelpox virus by CPE assay; format: functional, organism-based
[4] = system: Variola virus; experiment: Antiviral activity against variola virus BSH virus by CPE assay; format: functional, organism-based
[5] = Cytotoxicity against vaccinia virus IHD-J infected BSC40 cells; format: cell-based, Macaca mulatta; settings: rhesus monkey, BSC-40 cells infected with vaccinia virus IHD-J
[6] = system: Monkeypox virus; experiment: Antiviral activity against monkeypox virus by CPE assay; format: functional, organism-based
[7] = system: Cowpox virus; experiment: Antiviral activity against cowpox virus by CPE assay; format: functional, organism-based
[8] = Half life in rat at 2 mg/kg, po; format: ADME, organism-based; parameters: dose 2 mg/kg, route oral; settings: in vivo
Method in brief: (§1)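 Rats were dosed orally in 0.75% Methocell/1% Tween vehicle, and a separate intravenous arm was run to derive bioavailability. Plasma concentration–time data gave Tmax, Cmax, AUC, t1/2, clearance, Vss and %F.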

[9] = system: Mus musculus; experiment: Toxicity in mouse at 2000 mg/kg after 28 days; format: organism-based; parameters: dose 2000 mg/kg; settings: in vivo, 672 h
Method in brief: (§2)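 Animals received 28-day repeat dosing, and the no observable adverse effect level (NOAEL) was determined.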

[10] = AUC in rat at 2 mg/kg, po; format: ADME, organism-based; parameters: dose 2 mg/kg, route oral; settings: plasma; method in brief: as §1
[11] = Metabolic stability in mouse Liver S9 fraction; format: ADME, subcellular
Method in brief: (§3)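 Compound was incubated with liver S-9 extracts from each species, with NADPH added. Loss of parent compound was followed by LC/MS and reported as half-life in minutes.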

[12] = Clearance in rat at 2 mg/kg, po; format: ADME, organism-based; parameters: dose 2 mg/kg, route oral; settings: in vivo; method in brief: as §1
[13] = Cmax in rat at 2 mg/kg, po; format: ADME, organism-based; parameters: dose 2 mg/kg, route oral; settings: in vivo; method in brief: as §1
[14] = system: Rattus norvegicus; experiment: Volume of distribution at steady state in rat at 2 mg/kg, po; format: ADME, organism-based; parameters: dose 2 mg/kg, route oral; settings: in vivo; method in brief: as §1
[15] = Oral bioavailability in rat at 2 mg/kg, po; format: ADME, organism-based; settings: in vivo; method in brief: as §1
[16] = Metabolic stability in dog Liver S9 fraction; format: ADME, subcellular, Canis lupus familiaris; method in brief: as §3
[17] = Metabolic stability in human Liver S9 fraction; format: ADME, subcellular; method in brief: as §3
[18] = system: Cynomolgus monkey; experiment: Toxicity in cynomolgus monkey at 600 mg/kg after 28 days; format: organism-based, Macaca fascicularis; parameters: dose 600 mg/kg; settings: in vivo, 672 h; method in brief: as §2
[19] = Metabolic stability in monkey Liver S9 fraction; format: ADME, subcellular, Macaca mulatta; settings: rhesus monkey; method in brief: as §3
[20] = system: Rotavirus; experiment: Antiviral activity against rotavirus by plaque reduction assay; format: functional, organism-based
[21] = Tmax in rat at 2 mg/kg, po; format: ADME, organism-based; parameters: dose 2 mg/kg, route oral; settings: in vivo; method in brief: as §1
[22] = system: Human betaherpesvirus 5; experiment: Antiviral activity against human cytomegalovirus AD169 by plaque reduction assay; format: functional, organism-based; settings: Human betaherpesvirus 5, AD169
[23] = system: Vaccinia virus; experiment: Antiviral activity assessed as inhibition of extracellular virus formation in vaccinia virus IHD-J infected BSC40 cells at 5 uM after 24 hrs; format: functional, organism-based; settings: Orthopoxvirus vaccinia, BSC-40
[24] = Metabolic stability in rat Liver S9 fraction; format: ADME, subcellular; method in brief: as §3
[25] = system: Human alphaherpesvirus 1; experiment: Antiviral activity against HSV1 KOS by plaque reduction assay; format: functional, organism-based; settings: Human alphaherpesvirus 1, KOS
[26] = system: Bovine viral diarrhea virus 1; experiment: Antiviral activity against BVDV NADL by plaque reduction assay; format: functional, organism-based; settings: Bovine viral diarrhea virus isolates and strains
[27] = system: Respiratory syncytial virus; experiment: Antiviral activity against RSV A by plaque reduction assay; format: functional, organism-based; settings: human respiratory syncytial virus

Compound | EC50 [1] | EC50 [2] | EC50 [3] | EC50 [4] | CC50 [5] | EC50 [6] | other results
O=C(NN1C(=O)[C@@H]2C3C=CC(C4CC43)[C@@H]2C1=O)c1ccccn1 (stereo partly specified) | > 20000 nM | 10000 nM | 4200 nM | > 20000 nM | > 100000 nM | > 16000 nM | –
Cn1cccc1C(=O)NN1C(=O)[C@@H]2C3C=CC(C4CC43)[C@@H]2C1=O (stereo partly specified) | 15800 nM | – | – | – | > 100000 nM | – | –
O=C(NN1C(=O)[C@@H]2C3C=CC(C4CC43)[C@@H]2C1=O)c1ccccc1Cl (stereo partly specified) | 3000 nM | – | – | – | > 100000 nM | – | EC50 [7]: > 20000 nM
O=C(NN1C(=O)[C@@H]2C3C=CC(C4CC43)[C@@H]2C1=O)c1ccc(Cl)cc1 (stereo partly specified) | 20 nM | – | – | – | > 100000 nM | – | EC50 [7]: 770 nM
O=C(NN1C(=O)[C@@H]2C3C=CC(C4CC43)[C@@H]2C1=O)c1ccc(C(F)(F)F)cc1 (stereo partly specified) | 40 nM | 20 nM | 10 nM | 50 nM | > 100000 nM | 10 nM | half-life [8]: 4.2 h; Activity [9]: Non-toxic; AUC [10]: 6100 ng·h/mL; half-life [11]: > 3.33 h; CL/F [12]: 8.67 mL/min/kg; Cmax [13]: 920 ng/mL; Vss [14]: 0.6 L/kg; bioavailability [15]: 31%; half-life [16]: > 3.33 h; half-life [17]: > 3.33 h; Activity [18]: Non-toxic; half-life [19]: > 3.33 h; EC50 [20]: > 40000 nM; Tmax [21]: 2.2 h; EC50 [22]: > 40000 nM; Activity [23]: Active; half-life [24]: > 3.33 h; EC50 [25]: > 40000 nM; EC50 [26]: > 40000 nM; EC50 [27]: > 40000 nM
COc1ccc(C(=O)NN2C(=O)[C@@H]3C4C=CC(C5CC54)[C@@H]3C2=O)cc1 (stereo partly specified) | 2200 nM | – | – | – | > 100000 nM | – | –
O=C(NN1C(=O)[C@@H]2C3C=CC(C4CC43)[C@@H]2C1=O)c1cccnc1 (stereo partly specified) | 740 nM | – | – | – | > 100000 nM | – | –
O=C(NN1C(=O)[C@@H]2C3C=CC(C4CC43)[C@@H]2C1=O)c1ccc([N+](=O)[O-])cc1 (stereo partly specified) | 20 nM | – | – | – | > 86000 nM | – | –
O=C(NN1C(=O)[C@@H]2C3C=CC(C4CC43)[C@@H]2C1=O)c1cccc(Cl)c1 (stereo partly specified) | 40 nM | – | – | – | > 100000 nM | – | EC50 [7]: 600 nM
Nc1ccc(C(=O)NN2C(=O)[C@@H]3C4C=CC(C5CC54)[C@@H]3C2=O)cc1 (stereo partly specified) | 7700 nM | – | – | – | > 92000 nM | – | –
O=C(NN1C(=O)[C@@H]2C3CCC(C4CC43)[C@@H]2C1=O)c1ccc(C(F)(F)F)cc1 (stereo partly specified) | 20 nM | 10 nM | 30 nM | 200 nM | > 100000 nM | 80 nM | –
O=C(NN1C(=O)[C@@H]2C3C=CC(C4CC43)[C@@H]2C1=O)c1ccncc1 (stereo partly specified) | 500 nM | 220 nM | 110 nM | 400 nM | > 100000 nM | 150 nM | –
CN(C)c1ccc(C(=O)NN2C(=O)[C@@H]3C4C=CC(C5CC54)[C@@H]3C2=O)cc1 (stereo partly specified) | 2000 nM | – | – | – | > 100000 nM | – | –
O=C(NN1C(=O)[C@@H]2C3C=CC(C4CC43)[C@@H]2C1=O)c1ccc(Br)cc1 (stereo partly specified) | 20 nM | 20 nM | 10 nM | 50 nM | > 100000 nM | 10 nM | half-life [11]: > 3.33 h; half-life [16]: > 3.33 h; half-life [17]: 0.95 h; half-life [19]: > 3.33 h; half-life [24]: > 3.33 h
O=C(NN1C(=O)[C@@H]2C3C=CC(C4CC43)[C@@H]2C1=O)c1ccccc1Br (stereo partly specified) | 2300 nM | 1400 nM | 3800 nM | 3300 nM | > 100000 nM | 3600 nM | –
O=C(NN1C(=O)[C@@H]2C3C=CC(C4CC43)[C@@H]2C1=O)c1cccc(Br)c1 (stereo partly specified) | 50 nM | – | – | – | > 100000 nM | – | –
Cc1cc(C(=O)NN2C(=O)[C@@H]3C4C=CC(C5CC54)[C@@H]3C2=O)[nH]n1 (stereo partly specified) | 7100 nM | – | – | – | > 100000 nM | – | –
